ChEMBL document CHEMBL2406983, “Synthesis and the 5-HT6 receptor antagonistic effect of 3-arylsulfonylamino-5,6-dihydro-6-substituted pyrazolo[3,4]pyridinones for neuropathic pain treatment” (Bioorg Med Chem Lett, 2013)
Activity calls are given as the source filed them. The rule behind the calls is not given here.

Key:
[1] = biological target: T1, 5-hydroxytryptamine receptor 6 (Homo sapiens, UniProt P50406); assay: Antagonist activity at human 5-HT6 receptor expressed in human HeLa cells assessed as inhibition of 5-HT-induced cAMP accumulation pretreated for 10 mins before 5-HT addition measured after 30 mins; type: functional, cell-based
T1 sequence (P50406 whole entry): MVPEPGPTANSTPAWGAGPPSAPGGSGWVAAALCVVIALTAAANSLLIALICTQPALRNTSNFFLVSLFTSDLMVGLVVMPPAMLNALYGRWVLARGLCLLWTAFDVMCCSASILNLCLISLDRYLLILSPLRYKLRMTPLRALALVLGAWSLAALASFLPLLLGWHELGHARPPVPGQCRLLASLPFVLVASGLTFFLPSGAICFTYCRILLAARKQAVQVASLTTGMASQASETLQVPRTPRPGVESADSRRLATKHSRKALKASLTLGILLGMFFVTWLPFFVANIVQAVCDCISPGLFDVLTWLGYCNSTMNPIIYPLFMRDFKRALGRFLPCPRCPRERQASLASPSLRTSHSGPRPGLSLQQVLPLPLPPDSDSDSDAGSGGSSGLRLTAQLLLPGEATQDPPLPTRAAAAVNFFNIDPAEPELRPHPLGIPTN

[2] = biological target: T1, 5-hydroxytryptamine receptor 6; assay: Antagonist activity at human 5-HT6 receptor expressed in human HeLa cells assessed as inhibition of 5-HT-induced cAMP accumulation at 10 uM pretreated for 10 mins before 5-HT addition measured after 30 mins; type: functional, cell-based
Summary of the method: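 HeLa cells stably expressing human 5-HT6 receptor, grown at 37 °C in 5% CO2/95% air, suspended in PBS with 2 mM IBMX. Compound pretreatment 10 min, then 100 nM 5-HT stimulation for 30 min. cAMP measured by HTRF (d2-labeled cAMP plus cryptate anti-cAMP antibody, 1 h at room temperature), excitation 314 nm, emission 668 and 620 nm. Single-point inhibition read at […].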

CYP3A4 = CYP3A4 (Homo sapiens, UniProt P08684); assay: Inhibition of human CYP3A4 assessed as residual activity using ketoconazole as […] at 10 uM relative to control; type: ADME; settings: probe ketoconazole, read-out: Activity
Chain of CYP3A4 (P08684 whole entry): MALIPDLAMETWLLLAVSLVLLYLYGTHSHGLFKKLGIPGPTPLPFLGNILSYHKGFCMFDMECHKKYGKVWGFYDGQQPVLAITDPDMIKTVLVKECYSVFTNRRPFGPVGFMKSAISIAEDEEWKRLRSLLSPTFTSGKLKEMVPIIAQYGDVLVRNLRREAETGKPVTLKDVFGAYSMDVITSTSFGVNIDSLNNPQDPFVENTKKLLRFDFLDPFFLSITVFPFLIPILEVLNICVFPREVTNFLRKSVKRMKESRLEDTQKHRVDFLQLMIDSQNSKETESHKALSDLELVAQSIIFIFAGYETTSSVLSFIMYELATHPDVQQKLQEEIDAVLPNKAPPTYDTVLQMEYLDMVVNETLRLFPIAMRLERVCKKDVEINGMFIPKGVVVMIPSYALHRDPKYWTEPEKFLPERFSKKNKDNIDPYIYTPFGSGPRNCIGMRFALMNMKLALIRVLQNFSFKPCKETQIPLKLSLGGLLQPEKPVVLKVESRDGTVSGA

CYP2D6 = CYP2D6 (Homo sapiens, UniProt P10635); assay: Inhibition of human CYP2D6 assessed as residual activity using quinidine as […] at 10 uM relative to control; type: ADME; settings: probe quinidine, read-out: Activity
Chain of CYP2D6 (P10635 whole entry): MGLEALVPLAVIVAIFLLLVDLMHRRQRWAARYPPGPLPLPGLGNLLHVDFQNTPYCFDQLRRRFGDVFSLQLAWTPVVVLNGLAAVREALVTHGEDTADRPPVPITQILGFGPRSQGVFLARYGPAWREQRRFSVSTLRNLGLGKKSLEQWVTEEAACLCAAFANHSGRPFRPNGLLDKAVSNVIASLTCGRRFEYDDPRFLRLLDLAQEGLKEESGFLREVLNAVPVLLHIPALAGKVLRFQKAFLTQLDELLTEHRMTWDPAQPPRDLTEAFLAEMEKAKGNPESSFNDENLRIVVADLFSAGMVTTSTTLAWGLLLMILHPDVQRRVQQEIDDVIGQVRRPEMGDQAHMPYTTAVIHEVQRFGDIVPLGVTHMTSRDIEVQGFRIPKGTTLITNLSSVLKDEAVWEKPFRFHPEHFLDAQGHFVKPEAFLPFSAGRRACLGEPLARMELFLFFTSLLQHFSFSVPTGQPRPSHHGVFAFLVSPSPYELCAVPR

CYP2C19 = CYP2C19 (Homo sapiens, UniProt P33261); assay: Inhibition of human CYP2C19 assessed as residual activity using miconazole as […] at 10 uM relative to control; type: ADME; settings: probe miconazole, read-out: Activity
Chain of CYP2C19 (P33261 whole entry): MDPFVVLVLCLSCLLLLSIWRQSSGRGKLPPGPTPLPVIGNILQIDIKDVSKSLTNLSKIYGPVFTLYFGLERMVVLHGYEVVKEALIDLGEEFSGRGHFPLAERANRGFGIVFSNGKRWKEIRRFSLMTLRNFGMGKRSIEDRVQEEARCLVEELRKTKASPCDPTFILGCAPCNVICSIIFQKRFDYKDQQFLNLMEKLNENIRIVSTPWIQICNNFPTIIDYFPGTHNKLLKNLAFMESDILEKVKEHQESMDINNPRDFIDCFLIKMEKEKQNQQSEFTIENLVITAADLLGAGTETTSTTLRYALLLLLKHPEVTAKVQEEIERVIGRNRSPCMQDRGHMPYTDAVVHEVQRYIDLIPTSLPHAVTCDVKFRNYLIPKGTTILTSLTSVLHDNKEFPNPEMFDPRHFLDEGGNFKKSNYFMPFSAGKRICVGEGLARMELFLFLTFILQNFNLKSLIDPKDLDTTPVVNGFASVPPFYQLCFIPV

CYP2C9 = CYP2C9 (Homo sapiens, UniProt P11712); assay: Inhibition of human CYP2C9 assessed as residual activity using sulfaphenazol as […] at 10 uM relative to control; type: ADME; settings: read-out: Activity
Chain of CYP2C9 (P11712 whole entry): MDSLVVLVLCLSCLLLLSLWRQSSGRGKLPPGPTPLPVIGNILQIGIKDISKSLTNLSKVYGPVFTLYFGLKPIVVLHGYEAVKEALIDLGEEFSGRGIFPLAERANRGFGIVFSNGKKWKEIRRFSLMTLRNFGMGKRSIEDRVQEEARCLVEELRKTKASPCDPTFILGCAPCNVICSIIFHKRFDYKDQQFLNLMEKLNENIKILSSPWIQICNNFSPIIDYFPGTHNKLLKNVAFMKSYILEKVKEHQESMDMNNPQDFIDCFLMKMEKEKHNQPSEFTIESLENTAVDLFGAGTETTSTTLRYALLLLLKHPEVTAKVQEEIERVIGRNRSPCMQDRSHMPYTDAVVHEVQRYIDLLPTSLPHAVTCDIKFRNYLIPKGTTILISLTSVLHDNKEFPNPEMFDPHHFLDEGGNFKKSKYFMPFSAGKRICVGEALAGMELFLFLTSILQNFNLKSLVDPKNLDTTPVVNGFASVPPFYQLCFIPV

[3] = Metabolic stability in human liver microsomes assessed as compound remaining after 30 mins; type: ADME, Microsome; settings: read-out: Stability
Summary of the method: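 Compounds incubated with human hepatic microsomes; percent of parent concentration remaining at 30 min.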

CYP1A2 = biological target: T2, CYP1A2 (Homo sapiens, UniProt P05177); assay: Inhibition of human CYP1A2 assessed as residual activity using alpha-naphthoflavon as […] at 10 uM relative to control; type: ADME; settings: read-out: Activity
T2 sequence (P05177 whole entry): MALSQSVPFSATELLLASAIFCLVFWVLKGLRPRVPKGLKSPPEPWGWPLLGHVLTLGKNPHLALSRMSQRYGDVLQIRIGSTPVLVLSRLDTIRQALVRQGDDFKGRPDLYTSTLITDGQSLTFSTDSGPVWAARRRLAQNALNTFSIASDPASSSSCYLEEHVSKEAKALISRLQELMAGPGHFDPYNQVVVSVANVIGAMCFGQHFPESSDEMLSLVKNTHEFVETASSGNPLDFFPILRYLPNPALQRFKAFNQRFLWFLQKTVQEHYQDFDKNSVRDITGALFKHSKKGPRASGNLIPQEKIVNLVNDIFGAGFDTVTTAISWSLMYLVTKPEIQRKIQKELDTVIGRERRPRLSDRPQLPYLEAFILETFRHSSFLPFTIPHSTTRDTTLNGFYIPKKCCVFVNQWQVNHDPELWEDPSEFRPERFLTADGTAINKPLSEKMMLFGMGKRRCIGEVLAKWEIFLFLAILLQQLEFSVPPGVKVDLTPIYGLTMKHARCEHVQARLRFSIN

Rattus norvegicus [4] = assay: Antiallodynic activity in rat spinal nerve ligation neuropathic pain mechanical allodynia model at 100 mg/kg, po after 5 hrs; type: functional, organism-based; design: dose 100 mg/kg
Summary of the method: (§1)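 Cold and mechanical allodynia assessed at hours after a single oral 100 mg/kg dose, n = 4 per group; gabapentin 100 mg/kg po as reference.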

Rattus norvegicus [5] = organism: Rattus norvegicus; assay: Ratio of gabapentin antiallodynic activity to compound antiallodynic activity in rat spinal nerve ligation neuropathic pain cold allodynia model; type: functional
Rattus norvegicus [6] = assay: Antiallodynic activity in rat spinal nerve ligation neuropathic pain mechanical allodynia model at 100 mg/kg, po after 1 to 3 hrs; type: functional, organism-based; design: dose 100 mg/kg; summary of the method: as §1
Rattus norvegicus [7] = assay: Antiallodynic activity in rat spinal nerve ligation neuropathic pain cold allodynia model at 100 mg/kg, po after 1 to 5 hrs; type: functional, organism-based; design: dose 100 mg/kg; summary of the method: as §1

IC50 [1] [µM] | inhibition [2] [%] | Structure (SMILES) | further results
5.22 | 67.9 | Cc1ccc(N2CCc3c(NS(=O)(=O)c4ccc(F)cc4)n[nH]c3C2=O)cc1 | 
 | 18.1 | Cc1ccc(N2CCc3c(NS(=O)(=O)c4cccc(F)c4)n[nH]c3C2=O)cc1 | 
 | 31 | O=C1c2[nH]nc(NS(=O)(=O)c3cccc(Cl)c3)c2CCN1CC1CCNCC1 | 
3.28 | 69 | Cc1ccc(N2CCc3c(NS(=O)(=O)c4cccc(C(F)(F)F)c4)n[nH]c3C2=O)cc1 | 
7.08 | 63.3 | COc1ccc(N2CCc3c(NS(=O)(=O)c4cccc(OC)c4)n[nH]c3C2=O)cc1 | 
 | 3.8 | COc1ccc(OC)c(S(=O)(=O)Nc2n[nH]c3c2CCN(c2ccc(C)cc2)C3=O)c1 | 
 | 30.6 | COc1ccc(N2CCc3c(NS(=O)(=O)c4ccccc4)n[nH]c3C2=O)cc1 | 
 | 30.6 | COc1ccc(N2CCc3c(NS(=O)(=O)c4ccc(F)cc4)n[nH]c3C2=O)cc1 | 
 | 40.9 | O=C1c2[nH]nc(NS(=O)(=O)c3ccc4ccccc4c3)c2CCN1CC1CCNCC1 | 
 | 29.6 | Cc1ccc(N2CCc3c(NS(=O)(=O)c4ccccc4F)n[nH]c3C2=O)cc1 | 
 | 23.5 | Cc1ccc(N2CCc3c(NS(=O)(=O)c4ccccc4)n[nH]c3C2=O)cc1 | 
0.58 | 95.2 | COc1ccc(N2CCc3c(NS(=O)(=O)c4cccc(F)c4)n[nH]c3C2=O)cc1 | activity at 10 µM (CYP3A4): 19.5%; activity at 10 µM (CYP2D6): 87.8%; activity at 10 µM (CYP2C19): 81.8%; activity at 10 µM (CYP2C9): 78.6%; remaining at 0.5 h [3]: 96.3%; activity at 10 µM (CYP1A2): 63.5%
1.66 | 92.2 | Cc1ccc(N2CCc3c(NS(=O)(=O)c4cccc(Cl)c4C)n[nH]c3C2=O)cc1 | 
 | 5.4 | Cc1ccc(N2CCc3c(NS(=O)(=O)c4cccc(Cl)c4)n[nH]c3C2=O)cc1 | 
 | 11.5 | CC(C)(C)c1ccc(S(=O)(=O)Nc2n[nH]c3c2CCN(CC2CCNCC2)C3=O)cc1 | 
0.31 | 94.1 | O=C1c2[nH]nc(NS(=O)(=O)c3cccc4ccccc34)c2CCN1CC1CCNCC1 | activity at 10 µM (CYP3A4): 17.8%; Activity (Rattus norvegicus [4]): inactive; Ratio (Rattus norvegicus [5]): 5; activity at 10 µM (CYP2D6): 97.2%; activity at 10 µM (CYP2C19): 104%; activity at 10 µM (CYP2C9): 98.4%; remaining at 0.5 h [3]: 90.8%; activity at 10 µM (CYP1A2): 79.1%; Activity (Rattus norvegicus [6]): Active; Activity (Rattus norvegicus [7]): Active
0.77 | 89.5 | O=C1c2[nH]nc(NS(=O)(=O)c3cccc4ccccc34)c2CCN1C1CCNCC1 | activity at 10 µM (CYP3A4): 16.7%; activity at 10 µM (CYP2D6): 95.1%; activity at 10 µM (CYP2C19): 99.8%; activity at 10 µM (CYP2C9): 94.5%; remaining at 0.5 h [3]: 101%; activity at 10 µM (CYP1A2): 67.7%
6.77 | 63.2 | COc1cccc(S(=O)(=O)Nc2n[nH]c3c2CCN(c2ccc(C)cc2)C3=O)c1 | 
 | 97.7 | COc1ccc(NS(=O)(=O)c2ccc(I)cc2)cc1N1CCN(C)CC1 | 
 | 30.6 | Cc1ccc(F)c(S(=O)(=O)Nc2n[nH]c3c2CCN(CC2CCNCC2)C3=O)c1 | 
 | 26.1 | COc1ccc(S(=O)(=O)Nc2n[nH]c3c2CCN(C2CCNCC2)C3=O)cc1 | 
 | 51.7 | Cc1c(Cl)cccc1S(=O)(=O)Nc1n[nH]c2c1CCN(CC1CCNCC1)C2=O | 
 | 25.9 | Cc1ccc(N2CCc3c(NS(=O)(=O)c4cc(C)ccc4F)n[nH]c3C2=O)cc1 | 
 | 15.1 | COc1ccc(S(=O)(=O)Nc2n[nH]c3c2CCN(CC2CCNCC2)C3=O)cc1 | 
